ChEMBL document CHEMBL1128402, “Irreversible inhibitors of nicotinic acetylcholine receptors: isolation and structural characterization of the biologically active solvolysis products of bipinnatin-A and bipinnatin-C” (J Med Chem, 1995)

Tests used:
[1] = Amount acetic acid produced by the compound; assay type: ADME
[2] = Half-life was determined; assay type: ADME
How it was run: (§1)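 Toxin at 100 μM (diluted from 10 mM DMSO stock) in 25 mM sodium phosphate, pH 7.4, 1% DMSO, at 22–24 °C for various times. Fit by nonlinear regression to a single-exponential decay; mean ± SEM of 3–9 independent experiments.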

[3] = Rate of acetate production by the compound was determined; assay type: ADME
How it was run: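 Toxin at 100 μM in 25 mM sodium phosphate, pH 7.4, 1% DMSO, at 22–24 °C for up to 8 h. Acetic acid was then measured with a coupled enzyme assay (NAD to NADH, A340 every 5 s for 5 min, initial rate by linear regression, calibrated with 25–200 μM acetate standards). Percent of maximum fit to a single-exponential growth function; mean ± SEM of 3–9 experiments.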

[4] = Rate constant of solvolysis for the compound was determined; assay type: ADME; how it was run: as §1
[5] = Amount of acetic acid produced by the compound; assay type: ADME
[6] = test system: BC3H-1; assay: Irreversible inhibition rate of [1251]alpha-bungarotoxin binding to Nicotinic acetylcholine receptor (neuronal and muscle) by bipinnatin-A on intact BC3H-1 cell lines; assay type: cell-based
How it was run: (§2)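 Toxin diluted to 100 µM in assay buffer with 1% DMSO was added straight onto BC3H-1 cells. At set times it was removed and remaining receptors were measured with saturating [125I]-α-bungarotoxin. The log of specific binding relative to time zero was plotted against time. Rates came from nonlinear regression, double-exponential where applicable, from at least two independent experiments.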

[7] = test system: BC3H-1; assay: Irreversible inhibition of [1251]alpha-bungarotoxin binding to Nicotinic acetylcholine receptor (neuronal and muscle) by bipinnatin-A on intact BC3H-1 cell lines; assay type: cell-based; settings: dose or concentration not given here
How it was run: (§3)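 Each toxin was preincubated 0–8 h in pH 7.4 phosphate buffer, then its HPLC-isolated peak was dissolved in Hepes/KCl assay buffer pH 7.4 with 1% DMSO. BC3H-1 cells were equilibrated 20 min at 22–24 °C, given the toxin for 1 h, washed, then given saturating [125I]-α-bungarotoxin (15–20 nM) for 1 h. Bound label was gamma-counted, nonspecific binding defined with 100 nM α-bungarotoxin, run in triplicate.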

[8] = test system: BC3H-1; assay: Irreversible inhibition of [1251]alpha-bungarotoxin binding to Nicotinic acetylcholine receptor (neuronal and muscle) by bipinnatin-A(A4) on intact BC3H-1 cell lines; assay type: cell-based; settings: dose or concentration not given here; how it was run: as §3
[9] = Half-life of the bipinnatin-A(A4) was determined; assay type: ADME
[10] = test system: BC3H-1; assay: Irreversible inhibition rate of [1251]alpha-bungarotoxin binding to Nicotinic acetylcholine receptor (neuronal and muscle) by bipinnatin-A(A4) on intact BC3H-1 cell lines; assay type: cell-based; how it was run: as §2
[11] = Apparent first-order rate of solvolysis for the bipinnatin-A(A4) was determined; assay type: ADME

Structure (SMILES) | Acid hydrolysis [1] [mol/mol] | T1/2 [2] [h] | Activity [3] [h⁻¹] | half-life [2] [h] | Ksolv [4] [h⁻¹] | Activity [5] [M⁻¹] | inhibition [6] [min⁻¹] | inhibition [7] [%] | inhibition [8] [%] | half-life [9] [h] | inhibition [10] [min⁻¹] | Activity [11] [h⁻¹]
CC(=O)OCC[N+](C)(C)C [ACETYLCHOLINE] | 0.22 |  |  |  |  |  |  |  |  |  |  | 
C=C(C)[C@@H]1CC2=C(C=O)C=C(O2)[C@@H]2O[C@@]2(C)C[C@H]2OC(=O)[C@@]3(O[C@H]23)[C@@H](OC(C)=O)C1 [LOPHOTOXIN] |  |  |  | 40 | 0.017 | 0.17 |  |  |  |  |  | 
C=C(C(=O)OC)[C@H]1CC(OC(C)=O)[C@@]23O[C@@H]2C(C[C@]2(C)O[C@H]2C2=CC(C)=C(O2)C1OC(C)=O)OC3=O (some centres not stated) |  | 1.04 | 0.67 | 1.08 | 0.638 |  | 0.29 | 41.5 | 57.5 | 1.74 | 0.033 | 0.399

Second part, led by results:

Acid hydrolysis [1] [mol/mol] | T1/2 [2] [h] | Activity [3] [h⁻¹] | Structure (SMILES) | half-life [2] [h] | Ksolv [4] [h⁻¹] | Activity [5] [M⁻¹] | inhibition [6] [min⁻¹] | inhibition [7] [%] | inhibition [8] [%] | half-life [9] [h] | inhibition [10] [min⁻¹] | Activity [11] [h⁻¹]
 | 1.24 | 0.589 | CC(=O)OC1C2=C(C)C=C(O2)[C@@H]2O[C@@]2(C)CC2OC(=O)[C@@]3(O[C@H]23)C(OC(C)=O)C[C@@H]1C1(C)CO1 (some centres not stated) | 1.17 | 0.596 |  |  |  |  |  |  | 
 | 0.97 | 0.735 | C=C(C=O)[C@H]1CC(OC(C)=O)[C@@]23O[C@@H]2C(C[C@]2(C)O[C@H]2C2=CC(C)=C(O2)C1OC(C)=O)OC3=O (some centres not stated) | 0.97 | 0.719 |  |  |  |  |  |  | 
